Assay [1] has as its target T1, Dihydroorotate dehydrogenase (quinone), mitochondrial (Homo sapiens, UniProt Q02127). Briefly: Inhibition of DHODH in human HEK293 cells transfected with ISRE-luciferase reporter gene assessed as increase in 125 IU/ml IFN-alpha stimulated MX2 mRNA expression at 80 uM measured after 16 hrs by RT-qPCR analysis relative to control. In kind it is cell-based. The gist of the method:
(§1)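 ISRE-Luc HEK cells co-treated with increasing IFN-α concentrations and DMSO or compound (80 µM) for 16 h. Total RNA extracted from 2×10^5 cells with DNase step; qPCR 35 cycles. CT values normalized to RPL13A and unstimulated controls (2^-ΔΔCT), expressed as fold change versus DMSO alone. Three independent experiments; two-way ANOVA with Bonferroni.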

Assay [2] has as its target T1, Dihydroorotate dehydrogenase (quinone), mitochondrial. Briefly: Inhibition of DHODH in human HEK293 cells transfected with ISRE-luciferase reporter gene assessed as increase in INFgamma-stimulated cellular response at 80 uM measured after 24 hrs by luciferase reporter gene assay. In kind it is cell-based. The gist of the method:
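ISRE-Luc HEK-293 cells were treated with DMSO or compound at 80 μM, with or without recombinant IFN-γ at 150 IU/ml. Firefly luciferase was read 24 h later with Bright-Glo or Britelite, 0.1 s luminescence. Signal was normalized to DMSO + IFN-γ. Values are means ± SD of three independent experiments; two-tailed t-test.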
(In general: A reporter such as luciferase makes a cellular process visible.)

Assay [3] has the same target. As to the kind of experiment: Inhibition of DHODH in human HEK293 cells transfected with ISRE-luciferase reporter gene assessed as increase in 125 IU/ml IFN-alpha stimulated IFITM3 mRNA expression at 80 uM measured after 16 hrs by RT-qPCR analysis relative to control. In kind it is cell-based. The gist of the method: as §1
Assay [4] shares this target. Briefly: Inhibition of DHODH in human HEK293 cells transfected with ISRE-luciferase reporter gene assessed as increase in 60 IU/ml IFN-alpha stimulated ISG15 mRNA expression at 80 uM measured after 16 hrs by RT-qPCR analysis relative to control. In kind it is cell-based. A digest of the protocol: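 HEK-293 ISRE-Luc cells (DMEM, 10% FCS, 37°C, 5% CO2) were given increasing IFN-α doses together with DMSO or compound at 80 μM, then harvested at 16 h. RNA was extracted from 2×10^5 cells with DNase treatment. Transcripts were run by qPCR for 35 cycles and normalized to RPL13A and to unstimulated controls by 2^-ΔΔCT. Values are fold change versus DMSO; three independent experiments; two-way ANOVA with Bonferroni.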

Assay [5] has the same target. Briefly: Inhibition of DHODH in human HEK293 cells transfected with ISRE-luciferase reporter gene assessed as increase in 60 IU/ml IFN-alpha stimulated […] mRNA expression at 80 uM measured after 16 hrs by RT-qPCR analysis relative to control. It counts as cell-based. The gist of the method:
as §1

The target is the same in assay [6]. As to the kind of experiment: Inhibition of DHODH in human HEK293 cells transfected with ISRE-luciferase reporter gene assessed as increase in 30 IU/ml IFN-alpha stimulated PML mRNA expression at 80 uM measured after 16 hrs by RT-qPCR analysis relative to control. In kind it is cell-based. A digest of the protocol: as §1
Assay [7] has the same target. Briefly: Inhibition of DHODH in human HEK293 cells transfected with ISRE-luciferase reporter gene assessed as increase in 250 IU/ml IFN-alpha stimulated PML mRNA expression at 80 uM measured after 16 hrs by RT-qPCR analysis relative to control. In kind it is cell-based. The gist of the method:
as §1

For assay [8] the target is unchanged. As to the kind of experiment: Inhibition of DHODH in human HEK293 cells transfected with ISRE-luciferase reporter gene assessed as increase in 125 IU/ml IFN-alpha stimulated PKR mRNA expression at 80 uM measured after 16 hrs by RT-qPCR analysis relative to control. In kind it is cell-based. A digest of the protocol: as §1
Assay [9] has the same target. Briefly: Inhibition of DHODH in human HEK-293 cells transfected with ISRE-luciferase reporter gene assessed as increase in IFN-alpha mediated cellular response after 24 hrs by luciferase reporter gene assay. Particulars: read-out: EC50.
Assay [10] has the same target. As to the kind of experiment: Inhibition of DHODH in human HEK293 cells transfected with ISRE-luciferase reporter gene assessed as increase in 30 IU/ml IFN-alpha stimulated MX2 mRNA expression at 80 uM measured after 16 hrs by RT-qPCR analysis relative to control. It counts as cell-based. A digest of the protocol:
as §1

Assay [11] has the same target. Briefly: Inhibition of DHODH in human HEK293 cells transfected with ISRE-luciferase reporter gene assessed as increase in 30 IU/ml IFN-alpha stimulated DDX58 mRNA expression at 80 uM measured after 16 hrs by RT-qPCR analysis relative to control. In kind it is cell-based. A digest of the protocol: as §1
Assay [12] shares this target. Briefly: Inhibition of DHODH in human HEK293 cells transfected with ISRE-luciferase reporter gene assessed as increase in 250 IU/ml IFN-alpha stimulated IFITM3 mRNA expression at 80 uM measured after 16 hrs by RT-qPCR analysis relative to control. It counts as cell-based. A digest of the protocol: as §1
For assay [13] the target is unchanged. Briefly: Inhibition of DHODH in human HEK-293 cells transfected with ISRE-luciferase reporter gene assessed as increase in 150 IU/ml IFN-alpha mediated cellular response at 80 uM in presence of P300/CBP measured after 24 hrs by luciferase reporter gene assay. In kind it is cell-based. The settings on record: HEK293. The gist of the method:
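ISRE-Luc HEK-293 cells given IFN-α (150 IU/ml) alone or with test compound (80 µM), with or without the MRE11 inhibitor mirin, ATR inhibitor AZD6738, CHK1 inhibitor PF477736 or P300/CBP inhibitor C636. Firefly luciferase read 24 h later, normalized to IFN-α alone. Means ± SD of at least three independent experiments.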

Assay [14] has the same target. Briefly: Inhibition of DHODH in […] treated with R848 stimulated cell supernatant assessed as increase in IFN-gamma-containing conditioned supernatant-stimulated cellular response at 80 uM measured after 24 hrs by luciferase reporter gene assay. In kind it is cell-based. A digest of the protocol: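 Donor PBMCs were activated for 24 h with R848 at 5 µg/ml, and the supernatants (containing IFN-γ) were collected. HEK-293 ISRE-Luc reporter cells, not PBMCs, were then stimulated with these supernatants diluted 1/8 to 1/64, in the presence of DMSO or compound at 80 μM. Luciferase was read at 24 h and normalized to cells given the 1/8 dilution. Three independent experiments; two-way ANOVA with Bonferroni.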

For assay [15] the target is unchanged. Briefly: Inhibition of DHODH in human HEK293 cells assessed as reduction in intracellular pyrimidine level measured after 24 hrs by HPLC coupled spectrophotometry. In kind it is cell-based. A digest of the protocol: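 HEK-293 cells plated at 1×10^6 per well, treated 24 h later with compound (80 µM final) or DMSO for 24 h. Pellets deproteinized with 6% perchloric acid, neutralized with Na2CO3, analysed by C18 HPLC at 45°C with ion-pair phosphate/MeOH gradient, detected at 254 nm against reference nucleoside calibration curves. Normalized to viable cell number and DMSO controls.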

The target is the same in assay [16]. Briefly: Inhibition of DHODH in human HEK-293 cells transfected with ISRE-luciferase reporter gene assessed as increase in IFN-alpha mediated cellular response at 80 uM in presence of DHO measured after 24 hrs by luciferase reporter gene assay. In kind it is cell-based. Particulars: HEK293. A digest of the protocol: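 ISRE-Luc HEK-293 cells exposed to increasing IFN-α concentrations with DMSO or compound (80 µM), supplemented with uridine (125 µM) or with 3 mM orotate or DHO. Reporter luciferase read after 24 h, normalized to DMSO + IFN-α 250 IU/ml. Means ± SD of three independent experiments; two-way ANOVA.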

pEC50: −log10 of the molar value. Activity calls are given as the source filed them. The rule behind the calls is not given here.

T1 sequence (Q02127 whole entry): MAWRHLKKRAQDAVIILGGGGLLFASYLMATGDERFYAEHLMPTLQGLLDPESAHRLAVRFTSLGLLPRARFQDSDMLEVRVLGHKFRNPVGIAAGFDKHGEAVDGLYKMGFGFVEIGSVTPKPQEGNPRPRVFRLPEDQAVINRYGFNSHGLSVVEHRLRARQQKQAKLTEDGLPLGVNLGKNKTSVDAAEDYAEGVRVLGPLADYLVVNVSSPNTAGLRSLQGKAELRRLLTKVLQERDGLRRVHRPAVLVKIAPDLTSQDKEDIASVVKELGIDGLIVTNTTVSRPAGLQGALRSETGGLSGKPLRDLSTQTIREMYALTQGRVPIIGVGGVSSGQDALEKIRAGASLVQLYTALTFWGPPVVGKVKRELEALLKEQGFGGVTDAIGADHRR

Regarding `O=C1OC2(CCCCC2)c2ccn(C3CC3)c(=O)c21`, the fold change (FC) in [1] turned out to be 20; in assay [3] it was 14; in assay [4] it was 163; in [5] it was 83; in [6], 3; in [7], 5. For the same compound, the fold change (FC) in assay [8] was 3; in assay [10] it was 7; in assay [11], 16; in assay [12] it was 15. The outcome in [2], in assay [14] and in [16] was Active. Also, the pEC50 (commonly the EC50 on a negative log10 scale, so that one unit is a factor of ten) in assay [9] is 4.36. In addition, the result in assay [13] was inactive. Moreover, the inhibition result in assay [15] is “Active”.

The values are drawn from ChEMBL document CHEMBL4680118, “Cerpegin-derived furo[3,4-c]pyridine-3,4(1H,5H)-diones enhance cellular response to interferons by de novo pyrimidine biosynthesis inhibition” (Eur J Med Chem, 2020).
